In article PMC6980386 (Traffic (Copenhagen, Denmark), 2019):

Tests used:
FL huCD4 V5A = FL huCD4 V5A (Homo sapiens, UniProt P01730, V5A); assay: CADA down-modulation of cellular huCD4; type: cell-based
Procedure, shortened: (§1)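 HEK293T cells, seeded overnight in DMEM with 10% serum, 1 mM sodium pyruvate and 0.075% NaHCO₃, were lipofected with full-length human CD4 (WT or mutant). Test compound in DMSO was added 6 h post-transfection as 1:5 serial dilutions (50–0.016 μM) for 48 h. Surface CD4 was stained with FITC/APC anti-CD4 (SK3) and read by flow cytometry. IC50 is 50% of the untreated signal, from four-parameter fits of ≥3 replicate experiments. FC is mutant/WT mean IC50.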

huCD4_1–32-YFP L10A = huCD4_1–32-YFP L10A (Homo sapiens, UniProt P01730, L10A); assay: CADA inhibition of huCD4_1–32-YFP secretion; type: cell-based
Procedure, shortened: (§2)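 HEK293T cells were grown in DMEM with 10% FBS and 10 mM HEPES, seeded and left to adhere overnight, then transiently transfected with plasmid by Lipofectamine. Test compound was added 6 h after transfection as a 1:5 serial dilution (50 to 0.016 μM) for 48 h. Secreted YFP in the supernatant was captured on GFP-Trap magnetic beads for 1 h, washed with PBS and measured by flow cytometry. IC50 is the concentration that halves the signal relative to the untreated control, taken from a four-parameter fit of at least three replicate experiments. FC is the mutant mean IC50 divided by the WT mean IC50.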

[1] = molecular target: truncated huCD4 D1D2 K26A (Homo sapiens, UniProt P01730, K26A); assay: Cell-free in vitro translation and translocation; type: biochemical
Procedure, shortened: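 Proteinase K protection 30 min on ice, quenched with PMSF. Pellets washed in low-salt buffer (HEPES pH 7.6), then SDS-PAGE and phosphor imaging. Translocation normalised to untreated WT. Two to five independent experiments; Welch's t test.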

huCD4_1–32-YFP A21V = huCD4_1–32-YFP A21V (Homo sapiens, UniProt P01730, A21V); assay: CADA inhibition of huCD4_1–32-YFP secretion; type: cell-based
Procedure, shortened: (§3)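 HEK293T cells were lipofected with human CD4 residues 1–32 fused to the N-terminus of YFP (secreted, no membrane anchor). Test compound was added 6 h post-transfection as 1:5 serial dilutions (50–0.016 μM) for 48 h. Supernatant was captured on GFP-Trap magnetic beads for 1 h, washed in PBS, and YFP was read by flow cytometry. IC50 is 50% of the untreated control, from four-parameter fits of ≥3 replicate experiments. FC is mutant/WT mean IC50.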

FL huCD4 N2A = FL huCD4 N2A (Homo sapiens, UniProt P01730, N2A); assay: CADA down-modulation of cellular huCD4; type: cell-based
Procedure, shortened: as §1

[2] = molecular target: truncated huCD4 D1D2 A17V (Homo sapiens, UniProt P01730, A17V); assay: Cell-free in vitro translation and translocation; type: biochemical; conditions: 15 μM CADA
Procedure, shortened: (§4)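 Truncated huCD4 D1D2 (lacking glycosylation sites and membrane anchor) was made by PCR and transcribed with T7. Proteinase K protection ran 30 min on ice and was quenched with PMSF. Products were separated by SDS-PAGE and imaged by phosphor imaging. The SP-cleaved band was normalised to the matching control. Data are from 2–5 independent experiments, compared with WT by Welch t test.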

FL huCD4 P20G = FL huCD4 P20G (Homo sapiens, UniProt P01730, P20G); assay: CADA down-modulation of cellular huCD4; type: cell-based; conditions: HEK293T, 48h
Procedure, shortened: as §1

FL huCD4 H9A = FL huCD4 H9A (Homo sapiens, UniProt P01730, H9A); assay: CADA down-modulation of cellular huCD4; type: cell-based
Procedure, shortened: as §1

FL huCD4 P6A = FL huCD4 P6A (Homo sapiens, UniProt P01730, P6A); assay: CADA down-modulation of cellular huCD4; type: cell-based
Procedure, shortened: as §1

huCD4_1–32-YFP G4A = huCD4_1–32-YFP G4A (Homo sapiens, UniProt P01730, G4A); assay: CADA inhibition of huCD4_1–32-YFP secretion; type: cell-based
Procedure, shortened: as §2

[3] = molecular target: truncated huCD4 D1D2 P20A (Homo sapiens, UniProt P01730, P20A); assay: Cell-free in vitro translation and translocation; type: biochemical
Procedure, shortened: as §4

huCD4_1–32-YFP A22V = huCD4_1–32-YFP A22V (Homo sapiens, UniProt P01730, A22V); assay: CADA inhibition of huCD4_1–32-YFP secretion; type: cell-based
Procedure, shortened: as §3

FL huCD4 G25A = FL huCD4 G25A (Homo sapiens, UniProt P01730, G25A); assay: CADA down-modulation of cellular huCD4; type: cell-based
Procedure, shortened: as §1

FL huCD4 L10A = FL huCD4 L10A (Homo sapiens, UniProt P01730, L10A); assay: CADA down-modulation of cellular huCD4; type: cell-based
Procedure, shortened: as §1

huCD4_1–32-YFP R8A = huCD4_1–32-YFP R8A (Homo sapiens, UniProt P01730, R8A); assay: CADA inhibition of huCD4_1–32-YFP secretion; type: cell-based; conditions: read-out: Secreted YFP IC50 (μM) Mean, HEK293T, CADA 48h
Procedure, shortened: as §2

huCD4_1–32-YFP L11A = huCD4_1–32-YFP L11A (Homo sapiens, UniProt P01730, L11A); assay: CADA inhibition of huCD4_1–32-YFP secretion; type: cell-based
Procedure, shortened: as §2

FL huCD4 K32A = FL huCD4 K32A (Homo sapiens, UniProt P01730, K32A); assay: CADA down-modulation of cellular huCD4; type: cell-based; conditions: read-out: Cellular huCD4 IC50 (μM) Mean, HEK293T, CADA 48h
Procedure, shortened: as §1

huCD4_1–32-YFP Q15A;P20A = huCD4_1–32-YFP Q15A;P20A (Homo sapiens, UniProt P01730, P20A/Q15A); assay: CADA inhibition of huCD4_1–32-YFP secretion; type: cell-based; conditions: HEK293T, 48h
Procedure, shortened: as §2

huCD4_1–32-YFP Q15A = huCD4_1–32-YFP Q15A (Homo sapiens, UniProt P01730, Q15A); assay: CADA inhibition of huCD4_1–32-YFP secretion; type: cell-based
Procedure, shortened: as §2

FL huCD4 Q15A;P20A = FL huCD4 Q15A;P20A (Homo sapiens, UniProt P01730, P20A/Q15A); assay: CADA down-modulation of cellular huCD4; type: cell-based; conditions: HEK293T, 48h
Procedure, shortened: as §1

huCD4_1–32-YFP F7A = huCD4_1–32-YFP F7A (Homo sapiens, UniProt P01730, F7A); assay: CADA inhibition of huCD4_1–32-YFP secretion; type: cell-based
Procedure, shortened: as §3

[4] = + less, − more sensitive to CADA
[5] = read-out: Cellular huCD4 IC50 (μM) Mean, HEK293T, CADA 48h
[6] = read-out: Secreted YFP IC50 (μM) Mean, HEK293T, CADA 48h

SMILES: C=C1CN(S(=O)(=O)c2ccc(C)cc2)CCCN(Cc2ccccc2)CCCN(S(=O)(=O)c2ccc(C)cc2)C1 [CADA, Cyclotriazadisulfonamide]
- Cellular huCD4 FC (fold change of mean IC50 relative to WT) (FL huCD4 V5A; [4]): −1.9
- IC50 (FL huCD4 V5A; [5]): 0.29 µM
- Secreted YFP FC (fold change of mean IC50 relative to WT) (huCD4_1–32-YFP L10A; [4]): −2.1
- IC50 (huCD4_1–32-YFP L10A; [6]): 0.6 µM
- sensitivity of translocation towards CADA compared to WT ([1]; 15 μM CADA): significantly reduced sensitivity to CADA
- effect of CADA on co-translational translocation ([1]; increasing doses of CADA): still responded to CADA, although to a lesser extent as compared to WT huCD4
- Secreted YFP FC (fold change of mean IC50 relative to WT) (huCD4_1–32-YFP A21V; [4]): −1.6
- IC50 (huCD4_1–32-YFP A21V; [6]): 0.77 µM
- Cellular huCD4 FC (fold change of mean IC50 relative to WT) (FL huCD4 N2A; [4]): +1.4
- IC50 (FL huCD4 N2A; [5]): 0.73 µM
- inhibitory effect of CADA on protein translocation compared to WT [2]: significantly reduced
- sensitivity to CADA (FL huCD4 P20G): fully restored CADA sensitivity
- Cellular huCD4 FC (fold change of mean IC50 relative to WT) (FL huCD4 H9A; [4]): +1.1
- IC50 (FL huCD4 H9A; [5]): 0.62 µM
- Cellular huCD4 FC (fold change of mean IC50 relative to WT) (FL huCD4 P6A; [4]): +1.8
- IC50 (FL huCD4 P6A; [5]): 0.96 µM
- Secreted YFP FC (fold change of mean IC50 relative to WT) (huCD4_1–32-YFP G4A; [4]): −1.4
- IC50 (huCD4_1–32-YFP G4A; [6]): 0.91 µM
- inhibitory effect of CADA on protein translocation compared to WT ([3]; 15 μM CADA): significantly reduced
- effect of CADA on co-translational translocation ([3]; increasing doses of CADA): still responded to CADA, although to a lesser extent as compared to WT huCD4
- Secreted YFP FC (fold change of mean IC50 relative to WT) (huCD4_1–32-YFP A22V; [4]): +1.2
- IC50 (huCD4_1–32-YFP A22V; [6]): 1.58 µM
- Cellular huCD4 FC (fold change of mean IC50 relative to WT) (FL huCD4 G25A; [4]): +1.1
- IC50 (FL huCD4 G25A; [5]): 0.61 µM
- Cellular huCD4 FC (fold change of mean IC50 relative to WT) (FL huCD4 L10A; [4]): −2.7
- IC50 (FL huCD4 L10A; [5]): 0.2 µM
- IC50 (huCD4_1–32-YFP R8A): > 50 µM
- Secreted YFP FC (fold change of mean IC50 relative to WT) (huCD4_1–32-YFP L11A; [4]): −3.3
- IC50 (huCD4_1–32-YFP L11A; [6]): 0.38 µM
- IC50 (FL huCD4 K32A): 1.42 µM
- sensitivity to CADA (huCD4_1–32-YFP Q15A;P20A): no longer responded to CADA
- Secreted YFP FC (fold change of mean IC50 relative to WT) (huCD4_1–32-YFP Q15A; [4]): >+39
- IC50 (huCD4_1–32-YFP Q15A; [6]): > 50 µM
- sensitivity to CADA (FL huCD4 Q15A;P20A): no longer responded to CADA
- Secreted YFP FC (fold change of mean IC50 relative to WT) (huCD4_1–32-YFP F7A; [4]): −2.8
- IC50 (huCD4_1–32-YFP F7A; [6]): 0.46 µM
